KCNK3 block: human KCNK3 channel inhibition, primary screen. CHO-KCNK3 thallium flux, FluxOR fluorescence; active compounds read low. actives 0.84% (n = 340,000). AID 602410. O14649. B-score at 10 µM;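 active = B-score under library mean minus 4 SD, starting fluorescence ratio at most library mean plus 5 SD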;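 also: more negative B-score means stronger inhibition of thallium flux through KCNK3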
KCNQ1 block: human KCNQ1 channel inhibition | B-score at 10 µM | actives 1.3% (n = 310,000) | CHO-K1 KCNQ1, FluxOR thallium flux fluorescence; active compounds read high | AID 2642;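 active = compounds whose thallium flux B-score, printed positive for inhibition, exceeds three library SD while starting fluorescence stays within three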;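 also: channel opened by potassium depolarization with thallium stimulus after 20 min compound exposure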
KCNK9 block: inhibitors of human KCNK9 two-pore domain potassium channel; Q9NPC2; HEK293 KCNK9, FluxOR thallium flux fluorescence; active compounds read low; B-score at 10 µM; actives 1.2% (n = 310,000); AID 488922;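 active = ratio B-score over 3 SD below the library mean, with starting fluorescence within 5 SD of its mean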;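 also: negative B-score means less thallium flux so channel inhibition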
KCNQ1 pot: potentiators or activators of human KCNQ1 potassium channel; actives 0.35% (n = 310,000); P51787; CHO-K1 KCNQ1, thallium flux FluxOR fluorescence; active compounds read high; B-score at 10 µM;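 active = fluorescence ratio B-score, a plate-corrected score, at least three library SD, with initial intensity B-score within 5 SD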
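Assay system: stable KCNQ1 CHO-K1 line; medium: assay buffer, equal DMSO in all wells; timing: 90 min dye loading and 20 min compound exposure, both at room temperature; technique: kinetic FluxOR thallium fluorescence, 10-s 1-Hz baseline, 110-s post-stimulus read; read-out basis: B score of baseline-normalized fluorescence ratio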
hERG rescue: hERG (human) protection from proarrhythmic block; Q12809; CHO-hERG, FluxOR thallium flux, dofetilide IC70 present; activation (rescue from dofetilide block), less the hit threshold, % at 10 µM; actives 0.51% (n = 310,000); AID 1511;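 active = activation above the mean of controls blocked by dofetilide plus 5 SD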;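 also: thallium influx through hERG after potassium depolarization seen as dye fluorescence rise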
KCC2 mod: modulators of human KCC2 chloride dependent transport; Q9H2X9; KCC2 cells, thallium flux FluoZin-2 fluorescence; actives 2.2% (n = 190,000); B-score of Tl+ flux slope (higher = more flux/activation; lower = inhibition) at 10 µM;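 active = thallium flux slope and its plate-corrected score both differing from the plate sample mean at a set confidence after two filtering rounds, in either direction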;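 also: slope of fluorescence scaled to starting intensity during 10 to 20 s after thallium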
KCNQ1 block val: human KCNQ1 channel inhibition, validation assay | shares compounds with KCNQ1 block | KCNQ1 cell line, FluxOR thallium flux fluorescence | inhibition, % at 10 µM | actives 93% (n = 1,600) | AID 588353;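 active = primary screen active, with duplicate mean exceeding buffer control mean plus 3 SD of buffer wells, cut at about 28% in these data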;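 also: 0% = buffer control ratio and 100% = XE991 inhibitor control ratio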
CHO Tl flux: activity in parental CHO cells lacking KCNQ1 | shares compounds with KCNQ1 block | parental CHO-K1, FluxOR thallium flux fluorescence ratio; active compounds read low; zero means no signal rise above baseline | fluorescence ratio (Tl flux) at 10 µM | actives 21% (n = 1,600);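 active = mean of duplicate thallium-flux fluorescence ratios in parental host cells more than 5 SD below the buffer control mean, cut at about 0.38 in these data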;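 also: ratio is peak minus minimum fluorescence divided by baseline fluorescence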
KCNQ1 APC inh: confirmation of human KCNQ1 potassium channel inhibitors by electrophysiology; KCNQ1-CHO cells, automated patch clamp current; shares compounds with KCNQ1 block; actives 20% (n = 490); calls only at 10 µM;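 active = KCNQ1 current drop exceeding 3 SD of negative control wells, seen in both duplicate runs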;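 also: steady state current during a 2 s step from -80 to +40 mV; negative values mean current inhibition and positive values mean potentiation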
KCNQ2 spec: KCNQ1 inhibitor that also blocks rat KCNQ2 channel; KCNQ2 cells, FluxOR thallium flux fluorescence; actives 71% (n = 1,600); inhibition, % at 10 µM; AID 651746; shares compounds with KCNQ1 block;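 active = mean percent inhibition of the KCNQ2 thallium signal more than 5 SD above the buffer-only control wells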;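 also: KCNQ2 expressed in CHO cells; 0% = buffer control wells and 100% = XE-991 inhibitor control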
KCNQ1 KCNE1 spec: selectivity of KCNQ1 inhibitors: inhibition of human KCNQ1/KCNE1 channel; shares compounds with KCNQ1 block; KCNQ1/KCNE1 cells, FluxOR thallium flux fluorescence; inhibition, % at 10 µM; actives 77% (n = 1,600); AID 652147;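 active = mean percent inhibition of duplicate wells above the buffer-only control mean plus 3 SD of those controls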;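 also: 0% = buffer only wells and 100% = XE-991 inhibitor control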
KCNK9 block conf: human KCNK9 inhibitor confirmation; HEK293 KCNK9 cells, FluxOR thallium flux fluorescence; shares compounds with KCNK9 block; actives 43% (n = 4,900); AID 492992; inhibition, % at 10 µM;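 active = thallium signal inhibited by more than 5 SD of the compound-free buffer control wells, on both duplicate plates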;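 also: 0% = assay buffer control wells without compound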
Kir21 sel: selectivity of KCNK9 modulators against mouse Kir2.1 | inhibition, % at 10 µM | Kir2.1 cells, FluxOR thallium flux fluorescence | actives 4% (n = 4,900) | shares compounds with KCNK9 block;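 active = thallium signal drop more than 5 SD beyond the mean of the no-compound control wells, seen in both duplicate plates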;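 also: signal is fluorescence rise after thallium addition divided by baseline fluorescence; plate controls were assay buffer only for no effect and full block by chlorpromazine control for full effect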
Target sequence (P35561 whole entry, looked up): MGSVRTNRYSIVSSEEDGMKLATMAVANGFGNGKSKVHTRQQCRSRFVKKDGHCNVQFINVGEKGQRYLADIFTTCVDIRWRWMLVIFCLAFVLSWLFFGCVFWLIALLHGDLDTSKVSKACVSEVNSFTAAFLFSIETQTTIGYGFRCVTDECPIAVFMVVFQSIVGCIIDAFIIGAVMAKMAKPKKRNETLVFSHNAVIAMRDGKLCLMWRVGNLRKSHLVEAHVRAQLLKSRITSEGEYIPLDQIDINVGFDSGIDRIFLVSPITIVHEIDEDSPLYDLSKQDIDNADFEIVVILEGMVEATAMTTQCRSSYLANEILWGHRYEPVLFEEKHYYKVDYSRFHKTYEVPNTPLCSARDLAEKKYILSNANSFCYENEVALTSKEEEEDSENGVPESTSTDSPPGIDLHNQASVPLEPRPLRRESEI
HEK293 Tl ctr: non-induced cell nonspecific activity of KCNK9 modulators; shares compounds with KCNK9 block; inhibition, % at 10 µM; non-induced KCNK9-HEK293, FluxOR thallium flux; actives 40% (n = 4,900);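 active = thallium signal drop beyond 5 SD of the untreated control mean, on both duplicate plates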;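 also: plate controls were buffer only IC0 wells for no effect and SID17386958 at its maximal inhibitory level for full effect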
Starred values were filed as active, the others as inactive; i = inactive; / = not tested or not shown; + = active, no number. Sampled rows, rich in hits. Any-hit rate of the full collection: about 4.1%.

SMILES	KCNK3 block	KCNQ1 block	KCNK9 block	KCNQ1 pot	hERG rescue	KCC2 mod	KCNQ1 block val	CHO Tl flux	KCNQ2 spec	KCNQ1 KCNE1 spec	others
O=C(Nc1ccc(F)cc1)c1ccccc1NS(=O)(=O)N1CCCC1	i	7*	i	i	-10	-0.86	82*	0.54	67%*	i
COc1c(C)cc(S(=O)(=O)NCc2ccco2)c(C)c1C	i	i	i	i	-6	/	/	/	/	/
CC(C)Cc1nnc(NC(=O)c2cc(-c3ccccc3)nc3ccccc23)s1	i	6*	i	i	-30	-0.47	121*	0.51	80%*	143%*
O=C(CC1SC(=Nc2ccccc2)N(CCCO)C1=O)Nc1ccc(Cl)cc1 (stereo not drawn)	i	9*	i	i	-26	0.091	72*	0.51	78%*	110%*	KCNK9 block conf=i;Kir21 sel=i;HEK293 Tl ctr=i
C[C@H]1COC(=O)[C@@H](CC(=O)OC(C)(C)C)C/C=C\C[C@H](CC(=O)NCCO)C(=O)N1	i	/	/	/	/	/	/	/	/	/
COc1ccc(S(=O)(=O)c2snnc2C)cc1	i	i	i	i	2	/	/	/	/	/
CCOc1cc(S(=O)(=O)NCc2ccncc2)ccc1Cl	i	8*	i	i	-12	1.2	74*	0.5	i	36%*
CN(C(=O)c1ccc(Cl)c([N+](=O)[O-])c1)C1(C)CCS(=O)(=O)C1 (stereo not drawn)	i	i	i	i	-8	/	/	/	/	/
CCOc1ccc(C(=O)NC(=S)Nc2ccccn2)cc1[N+](=O)[O-]	i	i	i	i	-12	0.081	/	/	/	/
CCOC(=O)CNC(=O)Cn1cnc2c(oc3ccccc32)c1=O	i	i	i	i	-9	/	/	/	/	/
CCOC(=O)c1nc(N2CCN(C(=O)OCC)CC2)c2c3c(sc2n1)CCCC3	i	i	i	i	-19	-2.2	/	/	/	/
C=CCN(C)CC/C=C1\c2ccccc2CSc2ccccc21	i	i	i	i	-12	/	/	/	/	/	KCNK9 block conf=i;Kir21 sel=i;HEK293 Tl ctr=i
Cc1cc(C)nc(NC(=NCCc2c[nH]c3ccccc23)NC(=O)Nc2ccccc2)n1	i	7*	i	i	0	0.23	134*	0.38*	87%*	199%*	KCNK9 block conf=i;Kir21 sel=i;HEK293 Tl ctr=i
O=C(CN1C(=O)NC2(CCCCC2)C1=O)Nc1ccc2[nH]c(=O)[nH]c2c1	i	/	/	/	/	/	/	/	/	/
c1ccc(CC2CCN(C3=Nc4cccc5cccc3c45)CC2)cc1	i	13*	-9*	i	-35	-0.92	150*	0.34*	121%*	135%*	KCNK9 block conf=36%*;Kir21 sel=35%*;HEK293 Tl ctr=38%*
COc1ccc(C(C(=O)NCC2CCCO2)N(Cc2ccccc2)C(=O)CNC(=O)c2ccco2)cc1OC (stereo not drawn)	i	i	i	i	-11	/	/	/	/	/
NC(=O)c1cc([N+](=O)[O-])ccc1N1CCN(Cc2ccccc2)CC1	i	i	i	i	-3	/	/	/	/	/
Cc1nn(Cc2ccc(Cl)cc2Cl)c(C)c1NC(=O)c1sc2ccccc2c1Cl	i	i	i	i	-13	-0.025	/	/	/	/
CC(C)CC(=O)Nc1cccc(-c2csc(-c3ccccc3)n2)c1	i	18*	-14*	i	-12	/	148*	0.35*	i	+	KCNK9 block conf=67%*;Kir21 sel=i;HEK293 Tl ctr=32%*
COc1ccc(NC(=O)CN2CCN(C3c4ccccc4-c4ccccc43)CC2)c(OC)c1	i	8*	-17*	i	-11	/	60*	0.42	79%*	98%*	KCNK9 block conf=38%*;Kir21 sel=i;HEK293 Tl ctr=34%*
CCN(CC)C1CCN(C(=O)c2cc(COc3ccc(-n4cncn4)cc3)on2)C1 (stereo not drawn)	i	i	i	i	-5	/	/	/	/	/
Cc1ccc(S(=O)(=O)NC(=O)c2cc(C)n(-c3ccc(N(C)C)cc3)c2C)cc1	i	6*	i	i	-12	0.18	30*	0.54	i	i
CC(C)CN1C(=S)SC(C)(C)C1n1oc(=O)n(-c2ccccc2)c1=O (stereo not drawn)	i	i	i	i	-1	-0.18	/	/	/	/	KCNK9 block conf=i;Kir21 sel=i;HEK293 Tl ctr=i
O=C(NCc1ccco1)C1CCCN1C(=O)Nc1ccc(Br)cc1 (stereo not drawn)	i	i	i	i	-4	/	/	/	/	/
CCC(Oc1ccccc1)C(=O)Nc1ccccc1N1CCCCC1 (stereo not drawn)	i	6*	-15*	i	-10	/	121*	0.45	99%*	143%*	KCNQ1 APC inh=i;KCNK9 block conf=50%*;Kir21 sel=i;HEK293 Tl ctr=41%*
c1ccc(-c2nc(N3CCOCC3)sc2-c2ccccc2)cc1	i	8*	i	i	-7	/	99*	0.41	100%*	162%*	KCNQ1 APC inh=i
Cc1ccc(-n2cccn2)c(CN2CCCC(C(=O)c3ccc4c(c3)OCO4)C2)c1 (stereo not drawn)	i	8*	i	i	-17	/	66*	0.39	112%*	80%*	KCNK9 block conf=i;Kir21 sel=i;HEK293 Tl ctr=i
O=C(CN1C2=NCCN2c2ccccc21)C12CC3CC(CC(C3)C1)C2	i	11*	i	i	-9	0.57	70*	0.43	74%*	40%*
Cc1csc(NC(=O)c2c(O)c3c(n(CC(C)C)c2=O)CCCC3)n1	-9.8*	10*	-14*	i	-2	0.35	104*	0.48	108%*	90%*	KCNQ1 APC inh=i;KCNK9 block conf=55%*;Kir21 sel=i;HEK293 Tl ctr=35%*
O=C(Nc1ccccc1Cl)c1sccc1-c1ccccc1	i	6*	-9.7*	i	-5	/	+	0.35*	i	i	KCNK9 block conf=34%*;Kir21 sel=i;HEK293 Tl ctr=30%*
